The subject of one series is Staphylococcus aureus. Briefly: Antibacterial activity against multidrug resistant Staphylococcus aureus ATCC BAA-44 after 6 to 8 hrs. In kind it is functional, organism-based.
Series [1] can be described thus: Cytotoxicity against human THLE3 cells after 48 hrs by Alamar blue assay. The format is cell-based. An outline of the steps: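 THLE-3 cells, grown in BEBM with the BEGM kit and 10% FBS, were seeded at 1,500 cells/well and allowed 24 h at 37°C, 5% CO2. Compounds were then added at 100 µM to 46 nM final (3-fold steps, 0.1% DMSO) for 48 h. […] CC50 is the log-average of at least triplicate runs.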
For orientation: Resazurin is reduced to fluorescent resorufin, in cell work by metabolically active cells.

The nature of series [2]: Inhibition of refolded MDH (unknown origin) preincubated with Escherichia coli GroEL/GroES for 45 mins using sodium mesoxalate as substrate by spectrometric analysis. The arrangement: species or system Homo sapiens. In a few lines:
(§1)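 Chaperonin-mediated refolding of denatured MDH, coupled to MDH enzymatic activity as the reporter. Human HSP60/10 (HSP60 without its 26-residue mitochondrial signal peptide) or E. coli GroEL/ES was used, with GroEL tetradecamer at 50 nM (700 nM subunits) during the refolding cycle. IC50s from replicate dose-response curves were averaged as logs after ROUT outlier removal.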

Series [3] concerns the target T1, Thiosulfate sulfurtransferase (Homo sapiens, UniProt Q16762).
T1 sequence (Q16762 whole entry): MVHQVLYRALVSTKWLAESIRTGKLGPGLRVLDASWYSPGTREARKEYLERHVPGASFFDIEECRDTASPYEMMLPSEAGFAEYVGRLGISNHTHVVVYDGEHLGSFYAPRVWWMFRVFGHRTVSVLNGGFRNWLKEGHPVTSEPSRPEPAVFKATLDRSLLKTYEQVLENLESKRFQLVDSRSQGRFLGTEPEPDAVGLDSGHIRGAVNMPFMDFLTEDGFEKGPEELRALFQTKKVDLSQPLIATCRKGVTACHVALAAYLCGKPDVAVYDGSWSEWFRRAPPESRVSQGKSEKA
Briefly: Inhibition of refolded rhodanese (unknown origin) preincubated with Escherichia coli GroEL/GroES for 60 mins by measuring […] after 20 to 40 mins by spectrometric analysis.

A further series has as its target HSP60/HSP10 (Homo sapiens, UniProt P10809). Briefly: Inhibition of human N-terminal octa-His-tagged HSP60 expressed in Escherichia coli Rosetta(DE3) pLysS/human HSP10 expressed in Escherichia coli Rosetta(DE3) assessed as reduction in HSP60/HSP10-mediated denatured MDH refolding by measuring MDH enzyme activity using sodium mesoxalate as substrate after 40 to 60 mins by spectrometric analysis. An outline of the steps: as §1

The test system of another series is Enterobacter cloacae. Briefly: Antibacterial activity against Enterobacter cloacae subsp. cloacae ATCC 13047 after 6 to 8 hrs. The format is functional, organism-based. An outline of the steps: (§2)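 Stagnant liquid-culture proliferation assay at 37°C in broth cation-adjusted with 25 mg/L Ca²⁺ and 12.5 mg/L Mg²⁺, with compounds stamped into the wells. […] OD600 turbidity was read at 6–8 h (K. pneumoniae, E. cloacae, P. aeruginosa) or 24 h (A. baumannii). EC50 came from non-linear regression, averaged in log form over replicates.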

The next series deals with Pseudomonas aeruginosa. Briefly: Antibacterial activity against Pseudomonas aeruginosa ATCC 10145 after 6 to 8 hrs. In kind it is functional, organism-based. An outline of the steps: as §2
The next series relates to Acinetobacter baumannii. Briefly: Antibacterial activity against Acinetobacter baumannii ATCC 19606 after 24 hrs. The format is functional, organism-based. Conditions: for Activity: ATCC 19606 = CIP 70.34 = JCM 6841. In a few lines: as §2
For another series, the system named is Klebsiella pneumoniae. Briefly: Antibacterial activity against Klebsiella pneumoniae ATCC 13883 after 6 to 8 hrs. The format is functional, organism-based. In a few lines: as §2
Another series deals with E. coli GroEL/ES (Escherichia coli, UniProt P0A6F5). Briefly: Inhibition of Escherichia coli GroEL expressed in Escherichia coliDH5alpha/Escherichia coli GroES expressed in Escherichia coli BL21 (DE3) assessed as reduction in GroEL/GroES-mediated denatured MDH refolding by measuring MDH enzyme activity using sodium mesoxalate as substrate after 20 to 40 mins by spectrometric analysis. An outline of the steps: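 Coupled refolding assay: denatured rhodanese or MDH refolded by GroEL/ES (50 nM GroEL tetradecamer, 700 nM subunits), read-out via enzymatic activity of refolded substrate; counter-screened against native enzyme activity. IC₅₀ as back-calculated mean of log-transformed replicate values.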
Chain of E. coli GroEL/ES (P0A6F5 whole entry, looked up): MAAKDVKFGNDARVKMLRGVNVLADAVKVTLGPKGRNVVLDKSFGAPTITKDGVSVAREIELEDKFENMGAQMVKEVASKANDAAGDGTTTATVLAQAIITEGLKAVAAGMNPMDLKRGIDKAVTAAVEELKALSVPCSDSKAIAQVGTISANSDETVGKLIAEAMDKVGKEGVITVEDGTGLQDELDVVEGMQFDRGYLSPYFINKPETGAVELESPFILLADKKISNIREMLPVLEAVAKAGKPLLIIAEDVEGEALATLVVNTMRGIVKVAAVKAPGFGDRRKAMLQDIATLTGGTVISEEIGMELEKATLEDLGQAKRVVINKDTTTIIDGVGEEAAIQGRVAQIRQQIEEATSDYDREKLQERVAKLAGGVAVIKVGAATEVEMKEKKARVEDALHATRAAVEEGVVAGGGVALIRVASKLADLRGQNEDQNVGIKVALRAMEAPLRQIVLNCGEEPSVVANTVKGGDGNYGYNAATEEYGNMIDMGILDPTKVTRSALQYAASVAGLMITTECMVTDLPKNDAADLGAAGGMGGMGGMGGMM

Each structure is given as a SMILES string. Calls of active or inactive are those of the source. No rule for the calls is given here.

Chain of HSP60/HSP10 (P10809 whole entry): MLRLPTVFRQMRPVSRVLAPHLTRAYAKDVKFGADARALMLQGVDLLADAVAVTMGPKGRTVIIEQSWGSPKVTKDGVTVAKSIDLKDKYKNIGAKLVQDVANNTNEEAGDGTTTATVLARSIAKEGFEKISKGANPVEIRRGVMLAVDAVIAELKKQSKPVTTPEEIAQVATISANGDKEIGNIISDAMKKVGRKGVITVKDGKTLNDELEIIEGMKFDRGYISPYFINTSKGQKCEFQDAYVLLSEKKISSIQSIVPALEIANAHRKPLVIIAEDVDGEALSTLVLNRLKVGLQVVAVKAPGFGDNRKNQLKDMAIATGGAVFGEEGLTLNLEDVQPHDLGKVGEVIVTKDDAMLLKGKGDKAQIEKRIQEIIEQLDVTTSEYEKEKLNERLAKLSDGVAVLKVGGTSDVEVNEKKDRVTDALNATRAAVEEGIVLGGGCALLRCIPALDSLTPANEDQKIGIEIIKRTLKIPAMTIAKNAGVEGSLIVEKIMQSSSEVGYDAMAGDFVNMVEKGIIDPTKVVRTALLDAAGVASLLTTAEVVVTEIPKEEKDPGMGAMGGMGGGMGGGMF
Chain of HSP60/HSP10 (P61604 whole entry, further chain): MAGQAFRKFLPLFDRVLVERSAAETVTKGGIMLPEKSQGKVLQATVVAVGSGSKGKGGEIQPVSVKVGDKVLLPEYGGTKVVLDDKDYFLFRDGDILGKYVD

For the compound `O=S(=O)(Nc1ccc(-c2nc3cc(NS(=O)(=O)c4ccc(Cl)s4)ccc3o2)cc1)c1ccc(Cl)s1`, a half-maximal response in the series on Staphylococcus aureus (EC50) required 4.6 µM. Also, half-maximal cytotoxicity in series [1] (CC50 at 48 h) was put at 49 µM. The values for the IC50 (in series [2]; in series [3]; at HSP60/HSP10) were 52 µM, more than 100 µM and 5.9 µM, respectively.
Regarding `O=[N+]([O-])c1ccc(S(=O)(=O)Nc2ccc(-c3nc4cc(NS(=O)(=O)c5ccc([N+](=O)[O-])cc5)ccc4o3)cc2)cc1`, the concentration giving a half-maximal response (EC50) (in general, the concentration giving half of the maximal effect) with Staphylococcus aureus came to 7.3 µM. In series [1], the cytotoxic concentration (CC50) (as a rule, the concentration giving 50% cytotoxicity) at 48 h turned out to be 47 µM. For the same compound, the result with Enterobacter cloacae, with Pseudomonas aeruginosa, in the series with Acinetobacter baumannii and with Klebsiella pneumoniae was inactive. Also, the IC50 – broadly, the concentration needed to halve the response being measured – in series [2] was more than 63 µM; in series [3], more than 100 µM; at HSP60/HSP10, 51 µM.
In the series on Staphylococcus aureus, `O=S(=O)(Nc1ccc(-c2nc3cc(NS(=O)(=O)c4ccc(Cl)cc4)ccc3o2)cc1)c1ccc(Cl)cc1` showed an EC50 of 3.5 µM. In series [1], it took 18 µM to reach half-maximal cytotoxicity (CC50 at 48 h). Further, the outcome with Enterobacter cloacae, with Pseudomonas aeruginosa, with Acinetobacter baumannii and with Klebsiella pneumoniae was inactive. Moreover, the IC50 is more than 63 µM in series [2] and more than 100 µM in [3].
As for `O=S(=O)(Nc1ccc(-c2nc3cc(NS(=O)(=O)c4ccc(Cl)s4)ccc3o2)cc1)c1ccc(Cl)c(C(F)(F)F)c1`, the EC50 in the series on Staphylococcus aureus was determined as 2 µM; with Acinetobacter baumannii (ATCC 19606 = CIP 70.34 = JCM 6841, 24 h), 37 µM. Further, the CC50 at 48 h in series [1] was 22 µM. The results for the IC50 (in [2]; in [3]; at HSP60/HSP10) were more than 63 µM, more than 100 µM and 6.1 µM, respectively.
`O=S(=O)(Nc1ccc2oc(-c3ccc(NS(=O)(=O)c4ccc(Cl)s4)cc3)nc2c1)c1cccc(C(F)(F)F)c1` registered an EC50 in the series with Staphylococcus aureus of 1.1 µM. In series [1], this compound showed a CC50 at 48 h of 36 µM. In addition, the IC50 in [2] was 43 µM; on E. coli GroEL/ES, 6.7 µM; in [3], more than 100 µM; on HSP60/HSP10, 5 µM.
Consider `O=S(=O)(Nc1ccc(-c2nc3cc(NS(=O)(=O)c4ccc(Cl)s4)ccc3o2)cc1)c1cccc(C(F)(F)F)c1`, for which a half-maximal effect with Staphylococcus aureus (EC50) was put at 2.3 µM. Besides, it took 27 µM to reach half-maximal cytotoxicity in series [1] (CC50 at 48 h). The IC50 in series [2] is more than 63 µM; in series [3], more than 100 µM.
In turn, `O=S(=O)(Nc1ccc2oc(-c3ccc(NS(=O)(=O)c4ccc(Cl)s4)cc3)nc2c1)c1ccc(Cl)c(C(F)(F)F)c1` had an EC50 in the series on Staphylococcus aureus of 2.2 µM. Besides, in series [1], the CC50 at 48 h was found to be 27 µM. For the same compound, the IC50 in [2] was 40 µM; in series [3] it was more than 100 µM; at HSP60/HSP10 it was 2.4 µM.
For the compound `N#Cc1ccccc1S(=O)(=O)Nc1ccc(-c2nc3cc(NS(=O)(=O)c4ccccc4C#N)ccc3o2)cc1`, the outcome in the series with Enterobacter cloacae, in the series on Pseudomonas aeruginosa, in the series on Acinetobacter baumannii and in the series on Klebsiella pneumoniae was inactive.
Consider `O=S(=O)(Nc1ccc(-c2nc3cc(NS(=O)(=O)C(F)(F)F)ccc3o2)cc1)C(F)(F)F`, for which the outcome in the series on Enterobacter cloacae, with Pseudomonas aeruginosa, with Acinetobacter baumannii and with Klebsiella pneumoniae was inactive.
With `O=C(O)c1cccc(S(=O)(=O)Nc2ccc(-c3nc4cc(NS(=O)(=O)c5cccc(C(=O)O)c5)ccc4o3)cc2)c1`, the outcome in the series on Enterobacter cloacae, with Pseudomonas aeruginosa, in the series with Acinetobacter baumannii and with Klebsiella pneumoniae was inactive.
As for `Nc1cccc(S(=O)(=O)Nc2ccc(-c3nc4cc(NS(=O)(=O)c5cccc(N)c5)ccc4o3)cc2)c1`, the outcome with Enterobacter cloacae, in the series on Pseudomonas aeruginosa, with Acinetobacter baumannii and in the series on Klebsiella pneumoniae was inactive.
Turning to `COC(=O)c1cccc(S(=O)(=O)Nc2ccc(-c3nc4cc(NS(=O)(=O)c5cccc(C(=O)OC)c5)ccc4o3)cc2)c1`, the outcome with Enterobacter cloacae, with Pseudomonas aeruginosa, in the series on Acinetobacter baumannii and in the series on Klebsiella pneumoniae was inactive.
Consider `O=S(=O)(Nc1ccc(-c2nc3cc(NS(=O)(=O)c4cccs4)ccc3o2)cc1)c1cccs1`, for which the outcome in the series on Enterobacter cloacae, with Pseudomonas aeruginosa, with Acinetobacter baumannii and in the series on Klebsiella pneumoniae was inactive.
For `O=S(=O)(Nc1ccc(-c2nc3cc(NS(=O)(=O)c4cccc(C(F)(F)F)c4)ccc3o2)cc1)c1cccc(C(F)(F)F)c1`, a half-maximal response in the series with Staphylococcus aureus (EC50) required 2 µM. The half-maximal cytotoxic concentration (CC50) at 48 h in series [1] stood at 24 µM. Further, the outcome in the series on Enterobacter cloacae, in the series on Pseudomonas aeruginosa, in the series on Acinetobacter baumannii and in the series with Klebsiella pneumoniae was inactive. Also, the IC50 in series [2] was more than 63 µM; in series [3], more than 100 µM; at HSP60/HSP10, 58 µM.
Consider `N#Cc1ccc(S(=O)(=O)Nc2ccc(-c3nc4cc(NS(=O)(=O)c5ccc(C#N)cc5)ccc4o3)cc2)cc1`, for which the result with Enterobacter cloacae, with Pseudomonas aeruginosa, in the series with Acinetobacter baumannii and with Klebsiella pneumoniae was inactive.
Consider `COc1cccc(S(=O)(=O)Nc2ccc(-c3nc4cc(NS(=O)(=O)c5cccc(OC)c5)ccc4o3)cc2)c1`, for which the outcome in the series with Enterobacter cloacae, in the series on Pseudomonas aeruginosa, with Acinetobacter baumannii and in the series on Klebsiella pneumoniae was inactive.
`CS(=O)(=O)Nc1ccc(-c2nc3cc(NS(C)(=O)=O)ccc3o2)cc1`: the result with Enterobacter cloacae, in the series on Pseudomonas aeruginosa, in the series with Acinetobacter baumannii and in the series with Klebsiella pneumoniae was inactive.
Compound `O=S(=O)(Nc1ccc2oc(-c3ccc(NS(=O)(=O)c4cccc5nonc45)cc3)nc2c1)c1ccc(Cl)s1` had an EC50 with Staphylococcus aureus of 4.5 µM. In addition, the CC50 at 48 h in series [1] is 69 µM. Besides, the values for the IC50 (in [2]; in series [3]; at HSP60/HSP10) were more than 63 µM, 72 µM and 11 µM, respectively.
For the compound `CCCS(=O)(=O)Nc1ccc(-c2nc3cc(NS(=O)(=O)CCC)ccc3o2)cc1`, the result in the series with Enterobacter cloacae, in the series with Pseudomonas aeruginosa, in the series with Acinetobacter baumannii and in the series on Klebsiella pneumoniae was inactive.
`O=S(=O)(Nc1ccc(-c2nc3cc(NS(=O)(=O)c4ccc5nsnc5c4)ccc3o2)cc1)c1ccc2nsnc2c1`: the result in the series with Enterobacter cloacae, in the series on Pseudomonas aeruginosa, in the series with Acinetobacter baumannii and in the series on Klebsiella pneumoniae was inactive.
On to `COc1ccccc1S(=O)(=O)Nc1ccc(-c2nc3cc(NS(=O)(=O)c4ccccc4OC)ccc3o2)cc1`, for which the result with Enterobacter cloacae, with Pseudomonas aeruginosa, in the series with Acinetobacter baumannii and in the series on Klebsiella pneumoniae was inactive.
For the compound `O=S(=O)(Nc1ccc(-c2nc3cc(NS(=O)(=O)c4ccc(Br)cc4)ccc3o2)cc1)c1ccc(Br)cc1`, the outcome with Enterobacter cloacae, in the series on Pseudomonas aeruginosa, in the series with Acinetobacter baumannii and with Klebsiella pneumoniae was inactive.
As for `O=S(=O)(Nc1ccc(-c2nc3cc(NS(=O)(=O)c4ccccc4Cl)ccc3o2)cc1)c1ccccc1Cl`, the outcome in the series on Enterobacter cloacae, in the series on Pseudomonas aeruginosa, in the series with Acinetobacter baumannii and in the series on Klebsiella pneumoniae was inactive.
